# Measurements published in ChEMBL document CHEMBL1123290, “Synthesis, antimalarial activity, and quantitative structure-activity relationships of tebuquine and a series of related 5-[(7-chloro-4-quinolinyl)amino]-3-[(alkylamino)methyl] [1,1'-biphenyl]-2-ols and N omega-oxides” (1986).
# Key:
# Assay type in all cases: functional
# Plasmodium berghei [1] = assay: Antimalarial activity in primary screen
# Mus musculus [2] = assay: Antimalarial activity, administered as a single subcutaneous dose of 640 mg/kg, 72 hrs post infection measured as number of mice (Mus musculus) surviving at 60 days post infection
# Method in brief: (§1)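 Mice were infected with a normal drug-sensitive Plasmodium berghei strain. At 72 h postinfection each received one subcutaneous dose of compound dissolved or suspended in peanut oil, in five-mouse groups per dose. The read-out was the number of mice alive at 60 days postinfection, which were scored as cured.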
# Plasmodium berghei [3] = assay: Difference in mean survival time in mice (Mus musculus) (control = 6.2 days) after single 40mg/kg subcutaneous dose 72hr post infection
# Plasmodium berghei [4] = assay: Change in mean survival time for control (average 6.2 days) versus treated mice (Mus musculus) 72 hrs after […] subcutaneous dose
# Plasmodium berghei [5] = assay: Antimalarial activity as 60-day survivors in infected mice (Mus musculus) after single 20 mg/kg subcutaneous dose 72hr post infection; method in brief: as §1
# Plasmodium berghei [6] = assay: Change in mean survival time for control (average 6.2 days) versus treated mice (Mus musculus) 72 hrs after 160 mg/kg subcutaneous dose
# Plasmodium berghei [7] = assay: Change in mean survival time for control (average 6.2 days) versus treated mice (Mus musculus) 72 hrs after 20 mg/kg subcutaneous dose
# Plasmodium berghei [8] = assay: Change in mean survival time for control (average 6.2 days) versus treated mice (Mus musculus) 72 hrs after 5 mg/kg subcutaneous dose
# Plasmodium berghei [9] = assay: Change in mean survival time for control (average 6.2 days) versus treated mice (Mus musculus) 72 hrs after 10 mg/kg subcutaneous dose
# Mus musculus [10] = assay: Antimalarial activity, administered as a single subcutaneous dose of 80 mg/kg, 72 hrs post infection measured as number of mice (Mus musculus) surviving at 60 days post infection; method in brief: as §1
# Plasmodium berghei [11] = assay: (§2) Change in mean survival time for control (average 6.2 days) versus treated mice (Mus musculus) 72 hrs after […] subcutaneous dose
# Plasmodium berghei [12] = assay: Change in mean survival time for control (average 6.2 days) versus treated mice (Mus musculus) 72 hrs after 320 mg/kg subcutaneous dose
# Mus musculus [13] = assay: Antimalarial activity of compound administered as a single subcutaneous dose of 10mg/kg, 72 hrs post infection measured as number of mice (Mus musculus) surviving at 60 days post infection; method in brief: as §1
# Mus musculus [14] = assay: Antimalarial activity, administered as a single subcutaneous dose of 40 mg/kg, 72 hrs post infection measured as number of mice (Mus musculus) surviving at 60 days post infection; method in brief: as §1
# Plasmodium berghei [15] = assay: Change in mean survival time for control (average of 6.2 days) versus treated mice (Mus musculus) 72 hrs after 80 mg/kg subcutaneous dose
# Plasmodium berghei [16] = assay: Change in mean survival time for control (average 6.2 days) versus treated mice (Mus musculus) 72 hrs after 640 mg/kg subcutaneous dose
# Plasmodium berghei [17] = assay: Change in mean survival time of Plasmodium berghei infected mice (Mus musculus) after 5 mg/kg subcutaneous dose
# Plasmodium berghei [18] = assay: Change in mean survival time for control (average 6.2 days) versus treated mice (Mus musculus) after 320 mg/kg subcutaneous dose
# Plasmodium berghei [19] = assay: Antimalarial activity as 60-day survivors in Plasmodium berghei infected mice (Mus musculus) after single 160mg/kg subcutaneous dose 72 hr post infection; method in brief: as §1
# Plasmodium berghei [20] = assay: Difference in mean survival time of Plasmodium berghei infected mice (Mus musculus) after 10 mg/kg subcutaneous dose
# Plasmodium berghei [21] = assay: Antimalarial activity as 60-day survivors in infected mice (Mus musculus) after single 320mg/kg subcutaneous dose 72 hr post infection; method in brief: as §1
# Plasmodium berghei [22] = assay: Change in mean survival time for control (average 6.2 days) versus treated mice (Mus musculus) after 160 mg/kg subcutaneous dose
# Plasmodium berghei [23] = assay: Change in mean survival time for control (average 6.2 days) versus treated mice (Mus musculus) after 40 mg/kg subcutaneous dose
# Plasmodium berghei [24] = assay: Change in mean survival time in control (average 6.2 days) versus treated mice (Mus musculus) after 80 mg/kg subcutaneous dose
# Plasmodium berghei [25] = assay: Change in mean survival time of Plasmodium berghei infected mice (Mus musculus) on 1.25 mg/kg subcutaneous dose
# Plasmodium berghei [26] = assay: Change in mean survival time of Plasmodium berghei infected mice (Mus musculus) after […] subcutaneous dose
# Plasmodium berghei [27] = assay: as §2; remark: listed apart in the source
# Plasmodium berghei [28] = assay: Change in mean survival time for control (average 6.2 days) versus treated mice (Mus musculus) after 20 mg/kg subcutaneous dose
Compound,ED30 (Plasmodium berghei [1]) [mg/kg],No. of mice cured (Mus musculus [2]),Delta MST (Plasmodium berghei [4]) [days],No. of mice cured (Plasmodium berghei [5]),Delta MST (Plasmodium berghei [6]) [days],Delta MST (Plasmodium berghei [7]) [days],Delta MST (Plasmodium berghei [8]) [days],Delta MST (Plasmodium berghei [9]) [days],No. of mice cured (Mus musculus [10]),Delta MST (Plasmodium berghei [11]) [days],No. of mice cured (Mus musculus [13]),No. of mice cured (Mus musculus [14]),Delta MST (Plasmodium berghei [17]) [days],No. of mice cured (Plasmodium berghei [19]),Delta MST (Plasmodium berghei [20]) [days],No. of mice cured (Plasmodium berghei [21]),Delta MST (Plasmodium berghei [23]) [days],Delta MST (Plasmodium berghei [25]) [days],Delta MST (Plasmodium berghei [26]) [days],Delta MST (Plasmodium berghei [28]) [days],also measured
CCN(CC)Cc1cc(Nc2ccnc3cc(Cl)ccc23)cc(-c2ccc(C(F)(F)F)cc2)c1O,9.8,1,2,2,11.9,19.4,11,18.9,2,0,1,2,–,–,–,–,–,–,–,–,Delta MST (Plasmodium berghei [3]): 13 days; Delta MST (Plasmodium berghei [12]): 10.1 days; Delta MST (Plasmodium berghei [15]): 12 days; Delta MST (Plasmodium berghei [16]): 17 days
CCN(CC)Cc1cc(Nc2cc[n+]([O-])c3cc(Cl)ccc23)cc(-c2cccc(Cl)c2)c1O,27.4,3,–,–,–,–,–,–,2,–,–,2,2.1,4,9.7,4,25.9,0.3,0.7,16.5,Delta MST (Plasmodium berghei [18]): 21.9 days; Delta MST (Plasmodium berghei [22]): 28.9 days; Delta MST (Plasmodium berghei [24]): 25.6 days; Delta MST (Plasmodium berghei [27]): 16.4 days
CC(C)(C)NCc1cc(Nc2ccnc3cc(Cl)ccc23)cc(-c2ccc(F)cc2)c1O,–,–,7.5,1,11.9,18,8.9,16.5,1,1.7,1,3,–,1,–,–,–,–,–,–,Delta MST (Plasmodium berghei [3]): 15.2 days; Delta MST (Plasmodium berghei [12]): 16.6 days; Delta MST (Plasmodium berghei [15]): 12.4 days; Delta MST (Plasmodium berghei [16]): 14.4 days
CCN(CC)Cc1cc(Nc2ccnc3cc(Cl)ccc23)cc(-c2ccccc2)c1O,10.4,5,0.3,5,–,–,0.7,11.9,5,0.3,2,5,–,5,–,5,–,–,–,–,–
CCN(CC)Cc1cc(Nc2cc[n+]([O-])c3cc(Cl)ccc23)cc(-c2ccc(Cl)cc2)c1O,9.2,5,–,3,–,–,–,–,5,–,2,4,5.7,5,14.2,5,36.9,0.7,1.3,20.9,–
CCN(CC)Cc1cc(Nc2cc[n+]([O-])c3cc(Cl)ccc23)cc(-c2ccc(SC)cc2)c1O,158,2,–,–,–,–,–,–,1,–,–,–,1.5,1,2.1,4,10.3,0.1,0.5,6.5,Delta MST (Plasmodium berghei [18]): 18.6 days; Delta MST (Plasmodium berghei [22]): 19.9 days; Delta MST (Plasmodium berghei [24]): 9.4 days; Delta MST (Plasmodium berghei [27]): 27.3 days
CCN(CC)Cc1cc(Nc2cc[n+]([O-])c3cc(Cl)ccc23)cc(-c2ccccc2F)c1O,48.4,4,–,–,–,–,–,–,–,–,–,1,1.5,3,6.1,2,17.1,-0.1,-0.1,12.2,Delta MST (Plasmodium berghei [18]): 31.9 days; Delta MST (Plasmodium berghei [22]): 20.1 days; Delta MST (Plasmodium berghei [24]): 15.6 days; Delta MST (Plasmodium berghei [27]): 35.6 days
CCCCN(CCCC)Cc1cc(Nc2cc[n+]([O-])c3cc(Cl)ccc23)cc(-c2ccc(Cl)cc2)c1O,–,1,–,–,–,–,–,–,–,0.4,–,–,0.4,–,-0.2,–,2.2,0.4,-0.2,3.2,Delta MST (Plasmodium berghei [18]): 21.2 days; Delta MST (Plasmodium berghei [22]): 12; Delta MST (Plasmodium berghei [24]): 8 days; Delta MST (Plasmodium berghei [27]): 31.7 days
CC(C)(C)NCc1cc(Nc2ccnc3cc(Cl)ccc23)cc(-c2ccc(C(F)(F)F)cc2)c1O,–,3,3.4,–,9.1,21.2,11.8,10.4,–,0.2,1,2,–,–,–,–,–,–,–,–,Delta MST (Plasmodium berghei [3]): 14.9 days; Delta MST (Plasmodium berghei [12]): 12.1 days; Delta MST (Plasmodium berghei [15]): 10.7 days; Delta MST (Plasmodium berghei [16]): 11.7 days
CCN(CC)Cc1cc(Nc2ccnc3cc(Cl)ccc23)cc(-c2ccc(Cl)cc2)c1O [TEBAQUINE],–,1,0.1,1,11.9,33.7,20.7,30.2,5,0.1,1,5,–,4,–,2,–,–,–,–,Delta MST (Plasmodium berghei [12]): 11.2 days; Delta MST (Plasmodium berghei [16]): 11.9 days
CCN(CC)Cc1cc(Nc2ccnc3cc(Cl)ccc23)cc(-c2c(F)c(F)c(F)c(F)c2F)c1O,7.4,5,7.9,1,47,18.8,12.9,18.8,5,3.5,2,4,–,4,–,5,–,–,–,–,Delta MST (Plasmodium berghei [3]): 20.5 days
CCN(CC)Cc1cc(Nc2ccnc3cc(Cl)ccc23)cc(-c2cccc(F)c2F)c1O,8.7,4,6.7,2,35.1,22.2,13.7,16.7,3,0.7,1,3,–,2,–,4,–,–,–,–,Delta MST (Plasmodium berghei [3]): 39.4 days; Delta MST (Plasmodium berghei [12]): 19.8 days; Delta MST (Plasmodium berghei [15]): 33.3 days; Delta MST (Plasmodium berghei [16]): 19.8 days
CC(C)(C)NCc1cc(Nc2cc[n+]([O-])c3cc(Cl)ccc23)cc(-c2ccccc2)c1O,–,3,–,1,–,–,–,–,1,–,–,1,4.5,2,12.5,3,21,-0.3,-0.1,21,Delta MST (Plasmodium berghei [18]): 14.5 days; Delta MST (Plasmodium berghei [22]): 23.2 days; Delta MST (Plasmodium berghei [24]): 15.5 days; Delta MST (Plasmodium berghei [27]): 14 days
CN(C)Cc1cc(Nc2cc[n+]([O-])c3cc(Cl)ccc23)cc(-c2ccc(Cl)cc2)c1O,–,1,–,3,–,–,–,–,3,0,1,3,17.6,5,17.8,3,26.3,0,5,27.8,Delta MST (Plasmodium berghei [18]): 17.9 days; Delta MST (Plasmodium berghei [24]): 21.9 days; Delta MST (Plasmodium berghei [27]): 20.7 days
